Assays:
Rat [1] = test: concentration in plasma after dosing; settings: 10 min; dosed: Isoeugenol; 17 mg/kg; oral; Male; F344/N
Rat [2] = test: concentration in plasma after dosing; settings: dosed: Isoeugenol, 17 mg/kg, oral, Female, F344/N
Rat [3] = test: concentration in plasma after dosing; settings: dosed: Isoeugenol, 17 mg/kg, oral, Male, F344/N
Rat [4] = test: concentration in plasma after dosing; settings: dosed: Isoeugenol, 17 mg/kg, oral, Male, F344/N; remark: listed apart in the source
Rat [5] = test: concentration in plasma after dosing; settings: dosed: Isoeugenol, 17 mg/kg, oral, Male, F344/N; remark: listed apart in the source
Rat [6] = test: concentration in plasma after dosing; settings: dosed: Isoeugenol, 17 mg/kg, oral, Male, F344/N; remark: listed apart in the source
Rat [7] = test: concentration in plasma after dosing; settings: dosed: Isoeugenol, 17 mg/kg, oral, Female, F344/N; remark: listed apart in the source
Rat [8] = test: concentration in plasma after dosing; settings: 0.5 h; dosed: Isoeugenol; 70 mg/kg; oral; Male; F344/N
Rat [9] = test: concentration in plasma after dosing; settings: dosed: Tetralin, 2 mg/kg, iv, Male, F344
Rat [10] = test: concentration in plasma after dosing; settings: 2 h; dosed: Tetralin; 2 mg/kg; iv; Male; Harlan Sprague Dawley
Rat [11] = test: concentration in plasma after dosing; settings: dosed: Tetralin, 20 mg/kg, iv, Female, Harlan Sprague Dawley
Rat [12] = test: concentration in plasma after dosing; settings: 2 h; dosed: Tetralin; 20 mg/kg; iv; Female; Harlan Sprague Dawley
Rat [13] = test: concentration in plasma after dosing; settings: dosed: Tetralin, 2 mg/kg, iv, Male, Harlan Sprague Dawley
Rat [14] = test: concentration in plasma after dosing; settings: dosed: Tetralin, 20 mg/kg, iv, Female, Harlan Sprague Dawley; remark: listed apart in the source
Rat [15] = test: concentration in plasma after dosing; settings: dosed: Tetralin, 2 mg/kg, iv, Male, Harlan Sprague Dawley; remark: listed apart in the source
Rat [16] = test: concentration in plasma after dosing; settings: dosed: Tetralin, 2 mg/kg, iv, Male, Harlan Sprague Dawley; remark: listed apart in the source
Rat [17] = test: concentration in plasma after dosing; settings: dosed: Tetralin, 2 mg/kg, iv, Male, Harlan Sprague Dawley; remark: listed apart in the source
human = test: concentration in blood after dosing; negative times count back from the end of exposure; settings: dosed: methylethylketone, inhalation, duration: 4 hr, male
In short: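 Sampling and analytical methods are those of each source and frequently went unreported. The concentration-versus-time and amount-versus-time points were compiled from published in vivo toxicokinetic studies and two structured collections. Most were digitised from plot screenshots with WebPlotDigitizer, with others copied from tables, in the reported units.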

rat [18] = test: concentration in blood after dosing; settings: dosed: styrene, 3000 ppm, dermal, duration: 4 hr, male, F344

## C/C=C/c1ccc(O)c(OC)c1 [Isoeugenol]
Rat [1]
  concentration in plasma: 209 ng/mL
Rat [2]; 20 min
  concentration in plasma: 86.9 ng/mL
Rat [2]; 1.5 h
  concentration in plasma: 33.6 ng/mL
Rat [3]; 10 min
  concentration in plasma: 220 ng/mL
Rat [3]; 3 h
  concentration in plasma: 17.2 ng/mL
Rat [4]; 0.5 h
  concentration in plasma: 130 ng/mL
Rat [4]; 2 h
  concentration in plasma: 35.7 ng/mL
Rat [5]; 1 h
  concentration in plasma: 28.4 ng/mL
Rat [5]; 3 h
  concentration in plasma: 68.6 ng/mL
Rat [6]; 0.75 h
  concentration in plasma: 32.4 ng/mL
Rat [6]; 2 h
  concentration in plasma: 77.9 ng/mL
Rat [7]; 0.5 h
  concentration in plasma: 162 ng/mL
Rat [7]; 4 h
  concentration in plasma: 33.5 ng/mL
Rat [8]
  concentration in plasma: 469 ng/mL

## c1ccc2c(c1)CCCC2 [Tetralin]
Rat [9]; 0.2517 h
  concentration in plasma: 0.63 µg/g
Rat [9]; 6 h
  concentration in plasma: 0.00762 µg/g
Rat [10]
  concentration in plasma: 0.0179 µg/g
Rat [11]; 0.25 h
  concentration in plasma: 10.9 µg/g
Rat [11]; 6 h
  concentration in plasma: 0.111 µg/g
Rat [12]
  concentration in plasma: 0.628 µg/g
Rat [13]; 0.5033 h
  concentration in plasma: 0.208 µg/g
Rat [13]; 8 h
  concentration in plasma: 0.00401 µg/g
Rat [14]; 0.75 h
  concentration in plasma: 2.18 µg/g
Rat [14]; 12 h
  concentration in plasma: 0.0369 µg/g
Rat [15]; 5 min
  concentration in plasma: 1.74 µg/g
Rat [15]; 4 h
  concentration in plasma: 0.00854 µg/g
Rat [16]; 307 s
  concentration in plasma: 1.62 µg/g
Rat [16]; 4 h
  concentration in plasma: 0.0072 µg/g
Rat [17]; 0.75 h
  concentration in plasma: 0.0973 µg/g
Rat [17]; 12 h
  concentration in plasma: 0.00173 µg/g

## CCC(C)=O [methylethylketone]
human; 0.1373 h, 400 ppm
  concentration in blood: 216 µM
human; 0.1381 h, 200 ppm
  concentration in blood: 70.4 µM
human; 0.1632 h, 25 ppm
  concentration in blood: 2.96 µM
human; 0.1664 h, 25 ppm
  concentration in blood: 3.3 µM
human; 0.3028 h, 200 ppm
  concentration in blood: 74.4 µM
human; 0.3068 h, 400 ppm
  concentration in blood: 201 µM
human; 0.3094 h, 200 ppm
  concentration in blood: 54.5 µM
human; 0.3251 h, 25 ppm
  concentration in blood: 2.53 µM
human; 0.3266 h, 25 ppm
  concentration in blood: 2.69 µM
human; 28 min, 400 ppm
  concentration in blood: 171 µM
human; 0.4719 h, 200 ppm
  concentration in blood: 65.3 µM
human; 0.4774 h, 25 ppm
  concentration in blood: 2.09 µM
human; 0.4845 h, 200 ppm
  concentration in blood: 49.1 µM
human; 0.4885 h, 25 ppm
  concentration in blood: 2.26 µM
human; 0.9614 h, 200 ppm
  concentration in blood: 40.1 µM
human; 0.9652 h, 200 ppm
  concentration in blood: 50.5 µM
human; 0.9754 h, 400 ppm
  concentration in blood: 150 µM
human; 0.9842 h, 25 ppm
  concentration in blood: 1.52 µM
human; 0.985 h, 25 ppm
  concentration in blood: 1.61 µM
human; 1.481 h, 200 ppm
  concentration in blood: 44.7 µM
human; 1.482 h, 200 ppm
  concentration in blood: 22.9 µM
human; 1.484 h, 400 ppm
  concentration in blood: 121 µM
human; 1.968 h, 200 ppm
  concentration in blood: 25.4 µM
human; 1.969 h, 200 ppm
  concentration in blood: 17.2 µM
human; 1.978 h, 400 ppm
  concentration in blood: 115 µM
human; 1.982 h, 25 ppm
  concentration in blood: 0.771 µM
human; 1.983 h, 25 ppm
  concentration in blood: 0.828 µM
human; 2.965 h, 200 ppm
  concentration in blood: 24.3 µM
human; 2.966 h, 200 ppm
  concentration in blood: 14.6 µM
human; 2.966 h, 400 ppm
  concentration in blood: 98.4 µM
human; 2.996 h, 25 ppm
  concentration in blood: 0.635 µM
human; 3 h, 25 ppm
  concentration in blood: 0.521 µM
human; 3.971 h, 200 ppm
  concentration in blood: 9.24 µM
human; 3.974 h, 200 ppm
  concentration in blood: 5.93 µM
human; 4.006 h, 25 ppm
  concentration in blood: 0.63 µM
human; 4.01 h, 25 ppm
  concentration in blood: 0.532 µM
human; 4.323 h, 400 ppm
  concentration in blood: 48 µM
human; 4.987 h, 400 ppm
  concentration in blood: 33.2 µM
human; 5.414 h, 200 ppm
  concentration in blood: 3.68 µM
human; 5.418 h, 200 ppm
  concentration in blood: 2.75 µM
human; 7.74 h, 200 ppm
  concentration in blood: 1.75 µM
human; -46 s, 400 ppm, during exposure
  concentration in blood: 230 µM
human; -1 min, 200 ppm, during exposure
  concentration in blood: 93 µM
human; -69 s, 25 ppm, during exposure
  concentration in blood: 4.74 µM
human; -83 s, 200 ppm, during exposure
  concentration in blood: 100 µM
human; -122 s, 25 ppm, during exposure
  concentration in blood: 4.68 µM
human; -0.7835 h, 200 ppm, during exposure
  concentration in blood: 86.7 µM
human; -0.7876 h, 200 ppm, during exposure
  concentration in blood: 88.3 µM
human; -1.006 h, 400 ppm, during exposure
  concentration in blood: 215 µM
human; -1.012 h, 25 ppm, during exposure
  concentration in blood: 4.01 µM
human; -1.022 h, 25 ppm, during exposure
  concentration in blood: 4.44 µM
human; -1.508 h, 200 ppm, during exposure
  concentration in blood: 69.5 µM
human; -1.527 h, 200 ppm, during exposure
  concentration in blood: 81.5 µM
human; -1.994 h, 400 ppm, during exposure
  concentration in blood: 177 µM
human; -2.012 h, 25 ppm, during exposure
  concentration in blood: 3.56 µM
human; -2.017 h, 25 ppm, during exposure
  concentration in blood: 3.04 µM
human; -2.503 h, 400 ppm, during exposure
  concentration in blood: 162 µM
human; -2.505 h, 200 ppm, during exposure
  concentration in blood: 58.5 µM
human; -2.506 h, 200 ppm, during exposure
  concentration in blood: 55 µM
human; -2.992 h, 400 ppm, during exposure
  concentration in blood: 112 µM
human; -2.993 h, 25 ppm, during exposure
  concentration in blood: 2.68 µM
human; -2.997 h, 25 ppm, during exposure
  concentration in blood: 3.29 µM
human; -3.243 h, 200 ppm, during exposure
  concentration in blood: 41.8 µM
human; -3.248 h, 200 ppm, during exposure
  concentration in blood: 54.2 µM
human; -3.477 h, 400 ppm, during exposure
  concentration in blood: 80 µM
human; -3.505 h, 25 ppm, during exposure
  concentration in blood: 2.71 µM
human; -3.508 h, 25 ppm, during exposure
  concentration in blood: 2.38 µM
human; -3.661 h, 400 ppm, during exposure
  concentration in blood: 68.3 µM
human; -3.67 h, 25 ppm, during exposure
  concentration in blood: 2.79 µM
human; -3.681 h, 25 ppm, during exposure
  concentration in blood: 2.14 µM
human; -3.739 h, 200 ppm, during exposure
  concentration in blood: 24.1 µM
human; -3.827 h, 25 ppm, during exposure
  concentration in blood: 2.22 µM
human; -3.83 h, 400 ppm, during exposure
  concentration in blood: 47.8 µM
human; -3.835 h, 25 ppm, during exposure
  concentration in blood: 1.85 µM
human; -3.993 h, 25 ppm, during exposure
  concentration in blood: 0.263 µM
human; -3.994 h, 25 ppm, during exposure
  concentration in blood: 0.18 µM

## C=Cc1ccccc1 [styrene]
Rat [18]; 0.5 h
  concentration in blood: 1550 ng/mL
Rat [18]; 1 h
  concentration in blood: 3450 ng/mL
Rat [18]; 2 h
  concentration in blood: 4650 ng/mL
Rat [18]; 3 h
  concentration in blood: 8180 ng/mL
Rat [18]; 4 h
  concentration in blood: 8810 ng/mL

— EPA's CvTdb concentration-time database
